From ChEMBL document CHEMBL1123091, “Synthesis and antiviral evaluation of nucleosides of 5-methylimidazole-4-carboxamide” (J Med Chem, 1985)
Converted amounts (≈) assume the structure as drawn.

Legend:
[1] = system: Human alphaherpesvirus 1; assay: Compound was tested for antiviral activity in HeLa Cell cultures, against herpes simplex virus type 1 (HSV-1), cytopathic effect induced by the virus (CPE); assay type: functional
Method in brief: (§1)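 HeLa cells grown to confluency in petri dishes, then infected (or mock-infected) with HSV-1 at 0.5 PFU/cell. Test compound added at a range of concentrations.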

[2] = Compound was tested for antiviral activity in HeLa Cell cultures, against herpes simplex virus type 1 (HSV-1); assay type: organism-based; conditions: human alphaherpesvirus 1, HeLa cell cultures; read-out: Tox50; method in brief: as §1
[3] = system: Vesicular stomatitis virus; assay: Compound was tested for antiviral activity in HeLa Cell cultures, against vesicular stomatitis virus (VSV), cytopathic effect induced by the virus (CPE); assay type: functional
Method in brief: (§2)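 HeLa cells grown to confluency in petri dishes, then infected (or mock-infected) with VSV at 0.01 PFU/cell. Test compound added at a range of concentrations.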

[4] = Compound was tested for antiviral activity in HeLa Cell cultures, against vesicular stomatitis virus (VSV); assay type: ADME, organism-based; conditions: read-out: Tox50; method in brief: as §2
[5] = system: Human alphaherpesvirus 1; assay: Compound was tested for antiviral activity in HeLa Cell cultures, against herpes simplex virus type 1 (HSV-1) expressed as cytopathic effect induced by the virus (CPE); assay type: functional; method in brief: as §1
[6] = system: Vesicular stomatitis virus; assay: Compound was tested for antiviral activity in HeLa Cell cultures, against vesicular stomatitis virus (VSV) expressed as cytopathic effect induced by the virus (CPE); assay type: functional; method in brief: as §2
[7] = Compound was tested for antiviral activity in HeLa Cell cultures against vesicular stomatitis virus (VSV); assay type: ADME, organism-based; conditions: read-out: Tox50; method in brief: as §2
[8] = Compound was tested for antiviral activity in HeLa Cell cultures against herpes simplex virus type 1 (HSV-1); assay type: organism-based; conditions: human alphaherpesvirus 1, HeLa cell cultures; read-out: Tox50; method in brief: as §1

Compound: Cc1c(C(N)=O)ncn1[C@@H]1C[C@H](O)[C@@H](CO)O1
- CPE50 [1]: >200 µg/mL
- CC50 [2]: > 200 µg/mL
- CPE50 [3]: 150 µg/mL
- CC50 [4]: > 400 µg/mL

Compound: Cc1c(C(N)=O)ncn1[C@H]1C[C@H](O)[C@@H](CO)O1
- CPE50 [5]: 150 µg/mL
- CPE50 [6]: 150 µg/mL
- CC50 [7]: > 400 µg/mL
- CC50 [8]: 300 µg/mL (≈ 1240 µM)

Compound: Cc1[nH]cnc1C(N)=O
- CPE50 [1]: >200 µg/mL
- CC50 [2]: > 200 µg/mL

Compound: Cc1c(C(N)=O)ncn1COCCO
- CPE50 [1]: >200 µg/mL
- CC50 [2]: > 200 µg/mL
- CPE50 [3]: 180 µg/mL
- CC50 [4]: > 200 µg/mL

Compound: Cc1c(C(N)=O)ncn1C1O[C@H](CO)[C@@H](O)[C@H]1O (some centres not stated)
- CPE50 [1]: 75 µg/mL
- CC50 [2]: > 400 µg/mL
- CPE50 [3]: 125 µg/mL
- CC50 [4]: > 400 µg/mL

Compound: NC(=O)c1ncn([C@@H]2O[C@H](CO)[C@@H](O)[C@H]2O)n1 [RIBAVIRIN]
- CPE50 [1]: 75 µg/mL
- CC50 [2]: 400 µg/mL (≈ 1640 µM)
- CPE50 [3]: 15 µg/mL
- CC50 [4]: 400 µg/mL (≈ 1640 µM)
